Measured values reported in the EternaBench riboswitch data.

Tested on: MS2 coat protein
Test: apparent Kd, MS2 coat protein; higher = weaker binding; RNA-MaP array; FMN 200 µM where present
Outline: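 The titrant was SNAP-549-labelled MS2 coat protein, run from 0.7 or 1.5 nM in doubling steps to 3 µM. It was applied to designs transcribed by stalled E. coli RNA polymerase on Illumina sequencing-chip clusters, without ligand first and then with constant ligand, in 100 mM Tris-HCl pH 7.5, 80 mM KCl, 4 mM MgCl2, BSA, DTT, yeast tRNA and Tween-20. The apparent Kd is the median of filtered per-cluster binding-curve fits, with green signal normalised to red-channel RNA signal and control-cluster median Fmax.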

[1] = designed as: OFF switch for flavin mononucleotide, no ligand
[2] = ligand present: flavin mononucleotide, designed as: OFF switch for flavin mononucleotide
[3] = designed as: ON switch for flavin mononucleotide, no ligand
[4] = ligand present: flavin mononucleotide, designed as: ON switch for flavin mononucleotide

Sequence | apparent Kd [1] | apparent Kd [2] | apparent Kd [3] | apparent Kd [4]
GUGUACAGAGGAUAUGCACGAGUAGUUACGAAAGUAACUACACAUGAGGAUCACCCAUGUAGAAGGCUGUACAC | 13.2 nM | 16.9 nM | – | –
GUGUAGACAGGAUAUGCUUUGAGCAUAUGAGAGUAUGCUCUACAUGAGGAUCACCCAUGUAGAAGGGUCUACAC | 11.9 nM | 12.5 nM | – | –
GUGUAGGUAGGAUAUACAUGAGGAUCACCCAUGUGAAUAAGAUAGAAUAAGAUAAAGUGUAGAAGGACUAGUGU | 37 nM | 28.8 nM | – | –
GUGUAGUCAGGAUAUACAUAGGAAGAGAAGAGAAGAUAAGUACAUGAGGAUCACCCAUGUAGAAGGGACAGUGU | 30.6 nM | 29.6 nM | – | –
GUGUCUUGGGAGAAGGCCGUAUGCAAAGCAUACGGAGGAUAUUCAUACCGGAAACGGACAUGAGGAUCACCCAUGUGGCACAAA | – | – | 947 nM | 34.8 nM
GUGUGCAGAGGAUAUACAUAGGAAUAUAAUAUAAUAUAAUUACAUGAGGAUCACCCAUGUAGAAGGCUGAGUGU | 23.8 nM | 26.8 nM | – | –
GUGUGUUGCGGGCAGGAUAUGUACUUGAGUACAUGAGGAUCACCCAUGUGCGGGUGUUUCACCCGACAGAAGGGCCUAUCGCGAC | – | – | 977 nM | 309 nM
GUGUUACAUGAGGAUCACCCAUGUUGUUGUAGAUAAGGAUAUAUGGGAACGAGAGAAAUAAUAGAAGGUAUUAGGC | – | – | 71.2 nM | 67.7 nM
GUGUUUGAUGAGGAUAUCGAUGUGGGUACAUAGCGAGAAGGCAUUACAUGAGGAUCACCCAUGUAGUGUGGGUU | 25 nM | 56.7 nM | – | –
GUUAACGCAUGAGGAUAUGCUCGCAUUUCAAGAGCAGAAGGUAUGUCUAUAGACAUGAGGAUCACCCAUGUAUUUAUCAUUGAA | – | – | 245 nM | 39.6 nM
GUUAAGAACUAAGGAUAUUGAAUACAUAUGUUUAACAUGAGGAUCACCCAUGUGGGUUGCGGUGUCGAGAAGGUAGAAUAAUAG | – | – | 201 nM | 195 nM
GUUAAGGUAGGAUAUACGAUAAGAUAGGGUAGAUAUAUAACACAUGAGGAUCACCCAUGUAGAAGGACCAAUUG | 38.3 nM | 105 nM | – | –
GUUAAUUAGUGAGGAUAUACAGAAAUUAAAACUGUAGAAGGCACAUUCCUCAAGACAUGAGGAUCACCCAUGUGAUAAUAAGAU | 35.2 nM | 127 nM | – | –
GUUACAUGAGGAUCACCCAUGUAUGUGUGGGAGUAAGUGUCUUAGGAUAUCUAUCAUUUAAUAUAAGAGAAGGAAGAUUGUUGU | – | – | 109 nM | 140 nM
GUUAGUUAAGGAUAUACAGGGAGCUGCGGCGUCUCGCCGCAACAUGAGGAUCACCCAUGUAGAAGGUGACCUUU | 529 nM | 406 nM | – | –
GUUAUUAUUAGUUCAUACUAUAAGAUAGAAGGUGAAUAAUUGACAUGAGGAUCACCCAUGUAAUUCAAGGAUAUGUAGAUACUC | – | – | 32 nM | 17.6 nM
GUUAUUAUUAGUUCAUACUAUAAGAUAGAAGGUGAUUUAUUGACAUGAGGAUCACCCAUGUAAUUCAAGGAUAUGUAGAUACUC | – | – | 374 nM | 248 nM
GUUAUUGACAAGAAGGCAUACAUGAGGAUCACCCAUGUUCUACAUGGAUAAUGAGGAUAUUGCCAAUACAUGAGGAUCACCCAG | 68.3 nM | 77.5 nM | – | –
GUUCGUUUGAUAGGAUAUCGCUAUACAUGAGGAUCACCCAUGUUUACCACGCUGGUUUUUCGUACCGAGAAGGAUUCUGAUGAU | – | – | 40.2 nM | 36.2 nM

Sequence | apparent Kd [1] | apparent Kd [2] | apparent Kd [3] | apparent Kd [4]
GUUGGAUGAGGAUAUCGAGGUUAGUACAUGAGGAUCACCCAUGUUAUCCAGGUGUCGGUUCGAGAAGGCAUUGGAC | 32.6 nM | 114 nM | – | –
GUUGGGCCUCCCUCUCCACGUUCAACAUGAGGAUCACCCAUGUAGGAUAUCGUUUGUUUUUUUUACGAGAAGGGCGUACUUCCC | 8.99 nM | 8.06 nM | – | –
GUUGUUUCUGAGGAUAUUAUUUUUUUCGAUUGAUAAGAAGGCAGUACAUGAGGAUCACCCAUGUGGGUUGUUUG | 54.5 nM | 164 nM | – | –
GUUUAGUGAGGAUAUGUGGCAUCGCCCGAGCGCGGUCGGCUACAGAAGGCACAUGAGGAUCACCCAUGUUUCUC | 38.6 nM | 585 nM | – | –
GUUUAUUUACAGAAGGUGUUUUACAUGAGGAUCACCCAUGUUUAAAGGUAUAAAGAAUUUAUUUACAAGGAUAUGUACAAUUUU | – | – | 34.1 nM | 22.1 nM
GUUUCACAUGAGGAUCACCCAUGUGAGGAUAUGGUUUCGCUGGCCGUAGCCAGUGGAACCAGAAGGCGCGUGAU | 60.7 nM | 71.1 nM | – | –
GUUUUACAUGAGGAUCACCCAUGUGAGGAUAUAUUGUUAUUUUUGAUAUUUUUUGGUGGUAGAAGGCGCGUGAU | 36.4 nM | 32.7 nM | – | –
GUUUUAUAAGAGAAGGAGGACUUCAUGAGGAUCACCCAUGUGUUAGUACUUAGGAUAUUUGAUAACAUGAGGAUCACCCAUGUC | – | – | 27.6 nM | 27.7 nM
GUUUUCGCAUGAGGAUAUGCUCGCAUUUCAAGAGCAGAAGGUAUGUCUAUAGACAUGAGGAUCACCCAUGUAUUUAUCAUUGAA | – | – | 273 nM | 118 nM
UAAAAGGAAGGAUAUACACUUCAAAACCUCAUGUGACUUUCACAUGAGGAUCACCCAUGUAGAAGGUCCAAGGC | 24 nM | 33.9 nM | – | –
UAAACAUGAGGAUCACCCAUGUAAUGAUCGGUUGAUGAAAGUGAGGAUAUACAAAAUUUUAUGGAGUAGAAGGCACUGGGUUCU | – | – | 49.9 nM | 40.3 nM
UAAACGUUCUAGAAGGUGCUAGCGAUAAGCUAGCAAGGAUAUAGACAUGAGGAUCACCCAUGUCUUUGUGACAUCGACAUACUU | 9.03 nM | 12.1 nM | – | –
UAAAUCGGAGGAUAUACAUGAGGAUCACCCAUGUAAUCGCGUUGGCAUCGGUGGGUUAGUAGAAGGCUGUAAAU | 30.5 nM | 45.3 nM | – | –
UAAAUCUUGUAAGGAUAUACACGAGAUUCAAGUGUAGAAGGUACUUACAUGAGGAUCACCCAUGUAUACAUGGAUAUUAGAUAU | – | – | 142 nM | 38.9 nM
UAAAUUAUACAAGGAUAUCUAUCGUAGUUUAGACUUACAUGAGGAUCACCCAUGUUAAUAUGUUUAGAGAAGGUGUAUUUUCAG | – | – | 43.3 nM | 22.5 nM
UAACUGCAGAAGAUAAUAAUGAAUACAUGAGGAUCACCCAUGUAGGAUAUCGUCAGGAAUACUGACGAGAAGGACAUACUGCAG | 14.1 nM | 16.9 nM | – | –
UAAUAAAGUGUGAGGAUAUGCUGGUCCUUGGAUCAGCAGAAGGCACAUGAGGAUCACCCAUGUAAUAUAUAAAU | 97.2 nM | 292 nM | – | –
UAAUAAUAAUAAUAGCAGAUUACAUGAGGAUCACCCAUGUAUAAGGAUAUCGUCAGGAAUACUGACGAGAAGGUAUACAACUGC | 18.9 nM | 25.7 nM | – | –
UAAUAGUGAGGAUAUACAGAAUCUGGGUCCCGCGUGUUGAGACAUGAGGAUCACCCAUGUAGAAGGCACAAAAU | 108 nM | 42.5 nM | – | –

Sequence | apparent Kd [1] | apparent Kd [2] | apparent Kd [3] | apparent Kd [4]
UAAUAUUUAUAAUAUUAUUACAUUAGAAGGCUAGACAUGUGGAUACAUGAGGAUCACCCAUGUAUAGAGGAUAUAGACAUAUAU | 29.5 nM | 79.9 nM | – | –
UAAUGUGACAUGAGGAUCACCCAUGUAGACAUGGGAAGGUCGUAGGAUAUGCUGAUGAUUUUUUUGCAGAAGGACGUCAAGGAG | – | – | 268 nM | 138 nM
UAAUUACAUGAGGAUCACCCAUGUGAGGAUAUGUCCAUAUUCGGCAAAUCGGAUAUGGACAGAAGGCACACCGG | 56.3 nM | 141 nM | – | –
UAAUUGUGAGGAUAUCAGGUGUGCUAGCGUACUGGUACAUCUGAGAAGGCACAUGAGGAUCACCCAUGUUCCUU | 13.8 nM | 37.6 nM | – | –
UACAGACAUGAGGAUCACCCAUGUGAGGAUAUCCAUAACGAUAUUACAAGUAUGACAGGGAGAAGGCACAGCAA | 41.3 nM | 52 nM | – | –
UACAGACAUGAGGAUCACCCAUGUGAGGAUAUCGAUAACAAUAAAAUAAUAUAAACAACGAGAAGGCACAGCAU | 57.4 nM | 73 nM | – | –
UACAUGAGGAUCACCCAUGUUUUGUCGUGUAUGGUAUUUAUCUAGGAUAUCAAUUUAAUUAUUUAUGAGAAGGAGAAUAUUAAU | 39.6 nM | 33.1 nM | – | –
UACAUGUGAGGAUAUUAGAUCGCUAACUGGCGGGAGCGAUCUGAGAAGGCACAUGAGGAUCACCCAUGUGUCGU | 16.9 nM | 40.2 nM | – | –
UACCUGAGGCAAAGCCUUAGGUAUACAUGAGGAUCACCCAUGUAGGAUAUGGUAGGCUUUGCUUACCAGAAGGACAUGUUAAUU | 19.8 nM | 63.8 nM | – | –
UACGGACAUGAGGAUCACCCAUGUGAGGAUAUCGGUACCGAUAGCAUAAUAUACUCGGCGAGAAGGCACAGCGU | 30 nM | 31.8 nM | – | –
UACUUACGAGGAUAUCGAUUGUGGUACAUGAGGAUCACCCAUGUAUGUGAUAUUGUAUUUCGAGAAGGCGUUCAGU | 25.8 nM | 21.7 nM | – | –
UAGAAGUCAGGAUAUCCUGCUCGUCACUUGCGUGAUGAGUAGGAGAAGGGACAUGAGGAUCACCCAUGUAAAGU | 56.5 nM | 63.9 nM | – | –
UAGAAGUCAGGAUAUGCAUGGCGGGACUUGCGUCGUGGCGUGCAGAAGGGACAUGAGGAUCACCCAUGUAAAGU | 51.5 nM | 55.5 nM | – | –
UAGAGAGGAAGCGAGGAUAUCGUGUGAGGAACAUGAGGAUCACCCAUGUGUGAUGUUGAGAGAGACGAGAAGGCGCAGGAAAUUA | – | – | 205 nM | 72.6 nM
UAGAUCAAUACAGGAUAUGGUGACGCACAUGAGGAUCACCCAUGUCCGCAGCGUGCUCAGCACGCCCAGAAGGGUAUUGAUUCG | – | – | 786 nM | 80.1 nM
UAGAUGGGAGGAUAUGCGUAGAUACGGAUUCGUGUAGUGCUACAUGAGGAUCACCCAUGUAGAAGGCCCGUCUU | 15.2 nM | 18.3 nM | – | –
UAGAUUUAUGUAGGAUAUACAUUUUGUACGUAUGUAGAAGGACAUGAGGAUCACCCAUGUAAAUAAAUAUUAAAUAUCAUAAUU | 50.5 nM | 32.4 nM | – | –
UAGCGGUAGGGAGGAUAUGCGAAAGGAAGGCCCGCAGAAGGCCUUACAUGAGGAUCACCCAUGUAGGAUGCCUGGGUGGUGCCC | 14.5 nM | 26.4 nM | – | –
